Reference: ChEMBL document CHEMBL6071188, “Synthesis and In Vivo Profiling of Desymmetrized Antimalarial Trioxolanes with Diverse Carbamate Side Chains” (ACS Med Chem Lett, 2024)
≈ marks a conversion by molar mass, not a printed value.

What was measured:
Plasmodium berghei [1] = test: Antiplasmodial activity against Plasmodium berghei infected in female Swiss Webster mouse model assessed as survival at 10 mg/kg, po administered once daily for 2 days and measured upto 30 days; type: functional; conditions: time 30 day
In short: (§1)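 Female Swiss Webster mice (~20 g) infected ip with 10^6 P. berghei-infected erythrocytes from a donor mouse. Dosing by oral gavage once daily for 1–2 days starting 1 h post-inoculation, in 10% DMSO/50% PEG400/40% of 20% HP-β-CD in water. Five mice per arm. Daily Giemsa smears from day 7, counting infected cells per 1000 erythrocytes. Body weight tracked. Euthanasia at >50% parasitemia or >15% weight loss. Followed to day 30; cure means no parasitemia at day 30. Survival reported as the day of the longest-surviving mouse.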

[2] = Metabolic stability in human liver microsomes assessed as intrinsic clearance; type: ADME, Microsome; conditions: for microsomal intrinsic clearance: microsomes; for microsomal CLint: liver microsomes, read-out: CLH
[3] = Toxicity in female Swiss Webster mouse infected with Plasmodium berghei assessed as drug tolerance at 10 mg/kg, po administered once daily for 2 days and measured upto 30 days; type: organism-based; conditions: in vivo, 720 h, time 30 day; in short: as §1
[4] = Solubility of the compound in PBS buffer at pH 7.4; type: physicochemical
[5] = Toxicity in female Swiss Webster mouse infected with Plasmodium berghei assessed as drug tolerance at 20 mg/kg, […]; type: organism-based; conditions: in vivo, po
Plasmodium berghei [6] = test: Antiplasmodial activity against Plasmodium berghei infected in female Swiss Webster mouse model assessed as survival at 20 mg/kg, po administered once daily for 1 day

Compound | Survival (Plasmodium berghei [1]) [days] | microsomal intrinsic clearance [2] [µL/min/mg] | Activity [3] | solubility kinetic [4] [µM] | microsomal CLint [2] [µL/min/mg] | Activity [5] | Survival (Plasmodium berghei [6]) [days]
O=C(NCC1(O)COC1)O[C@H]1CCC[C@@]2(C1)OOC1(O2)C2CC3CC(C2)CC1C3 (stereo partly drawn) | 6 | 333 | Non-Toxic | 112 (≈ 45.9 µg/mL) | – | – | –
NC1(CNC(=O)O[C@H]2CCC[C@@]3(C2)OOC2(O3)C3CC4CC(C3)CC2C4)CCC1 (stereo partly drawn) | 13 | 24.9 | – | 162 (≈ 65.9 µg/mL) | – | – | –
CS(=O)(=O)C1CN(C(=O)O[C@@H]2CCC[C@]3(C2)OOC2(O3)C3CC4CC(C3)CC2C4)C1 (stereo partly drawn) | – | 526 | – | 66.7 (≈ 29.5 µg/mL) | – | – | –
C[S+]([O-])C1CN(C(=O)O[C@@H]2CCC[C@]3(C2)OOC2(O3)C3CC4CC(C3)CC2C4)C1 (stereo partly drawn) | – | 516 | – | 138 (≈ 58.7 µg/mL) | – | – | –
N=S(=O)(CCNC(=O)O[C@@H]1CCC[C@]2(C1)OOC1(O2)C2CC3CC(C2)CC1C3)C1CC1 (stereo partly drawn) | – | 435 | – | 79.3 (≈ 36 µg/mL) | – | – | –
O=C(NCC1(O)COC1)O[C@@H]1CCC[C@]2(C1)OOC1(O2)C2CC3CC(C2)CC1C3 (stereo partly drawn) | 6 | 76.2 | Non-Toxic | – | – | – | –
CCC1(O)CN(C(=O)O[C@@H]2CCC[C@]3(C2)OOC2(O3)C3CC4CC(C3)CC2C4)C1 (stereo partly drawn) | – | 480 | – | 58.7 (≈ 23.9 µg/mL) | – | – | –
NCCC1CCN(C(=O)O[C@H]2CCC[C@@]3(C2)OOC2(O3)C3CC4CC(C3)CC2C4)CC1 (stereo partly drawn) | – | 92.7 | – | 117 (≈ 50.8 µg/mL) | – | – | –
NC1(CNC(=O)O[C@H]2CCC[C@@]3(C2)OOC2(O3)C3CC4CC(C3)CC2C4)COC1 (stereo partly drawn) | 9 | 135 | Non-Toxic | 87.7 (≈ 35.8 µg/mL) | – | – | –
NC1(CNC(=O)O[C@@H]2CCC[C@]3(C2)OOC2(O3)C3CC4CC(C3)CC2C4)CCC1 (stereo partly drawn) | 13 | 37.4 | Non-Toxic | 142 (≈ 57.7 µg/mL) | – | – | –
CC1(O)CN(C(=O)O[C@@H]2CCC[C@]3(C2)OOC2(O3)C3CC4CC(C3)CC2C4)C1 (stereo partly drawn) | 7 | – | Non-Toxic | 71.4 (≈ 28.1 µg/mL) | – | – | –
CS(=N)(=O)CCNC(=O)O[C@H]1CCC[C@@]2(C1)OOC1(O2)C2CC3CC(C2)CC1C3 (stereo partly drawn) | – | 319 | – | 129 (≈ 55.3 µg/mL) | – | – | –
NC1CCN(C(=O)O[C@H]2CCC[C@@]3(C2)OOC2(O3)C3CC4CC(C3)CC2C4)CC1 (stereo partly drawn) | 11 | – | Non-Toxic | 118 (≈ 48 µg/mL) | 11.8 | Non-Toxic | 9
N[C@@H]1CCN(C(=O)O[C@H]2CCC[C@@]3(C2)OOC2(O3)C3CC4CC(C3)CC2C4)C1 (stereo partly drawn) | – | 58.7 | – | – | – | – | –
NC1(CNC(=O)O[C@@H]2CCC[C@]3(C2)OOC2(O3)C3CC4CC(C3)CC2C4)CCCC1 (stereo partly drawn) | 11 | 29.9 | Non-Toxic | 162 (≈ 68.1 µg/mL) | – | – | –
N[C@@H]1CCCN(C(=O)O[C@H]2CCC[C@@]3(C2)OOC2(O3)C3CC4CC(C3)CC2C4)C1 (stereo partly drawn) | – | 52.7 | – | 129 (≈ 52.4 µg/mL) | – | – | –
O=C(O[C@@H]1CCC[C@]2(C1)OOC1(O2)C2CC3CC(C2)CC1C3)N1CCNCC1 (stereo partly drawn) | – | – | – | 144 (≈ 56.5 µg/mL) | 39.4 | – | –
CC(C)C1(O)CN(C(=O)O[C@@H]2CCC[C@]3(C2)OOC2(O3)C3CC4CC(C3)CC2C4)C1 (stereo partly drawn) | – | 392 | – | 15.9 (≈ 6.7 µg/mL) | – | – | –
CN1CCN(C(=O)O[C@H]2CCC[C@@]3(C2)OOC2(O3)C3CC4CC(C3)CC2C4)CC1 (stereo partly drawn) | – | – | – | 109 (≈ 44.3 µg/mL) | – | – | –
NC1(CNC(=O)O[C@@H]2CCC[C@]3(C2)OOC2(O3)C3CC4CC(C3)CC2C4)COC1 (stereo partly drawn) | 8 | 23.4 | Non-Toxic | 122 (≈ 49.8 µg/mL) | – | Non-Toxic | 7
CC(C)(CN)CNC(=O)O[C@H]1CCC[C@@]2(C1)OOC1(O2)C2CC3CC(C2)CC1C3 (stereo partly drawn) | – | – | – | 164 (≈ 67 µg/mL) | 21.4 | – | –

Compound | Survival (Plasmodium berghei [1]) [days] | microsomal intrinsic clearance [2] [µL/min/mg] | Activity [3] | solubility kinetic [4] [µM] | microsomal CLint [2] [µL/min/mg] | Activity [5] | Survival (Plasmodium berghei [6]) [days]
NCC1CCN(C(=O)O[C@H]2CCC[C@@]3(C2)OOC2(O3)C3CC4CC(C3)CC2C4)CC1 (stereo partly drawn) | – | 69.6 | – | 112 (≈ 47.1 µg/mL) | – | – | –
CS(=N)(=O)C1CN(C(=O)O[C@@H]2CCC[C@]3(C2)OOC2(O3)C3CC4CC(C3)CC2C4)C1 (stereo partly drawn) | – | 234 | – | 268 (≈ 118 µg/mL) | – | – | –
CC(C)(CN)CNC(=O)O[C@@H]1CCC[C@]2(C1)OOC1(O2)C2CC3CC(C2)CC1C3 (stereo partly drawn) | – | – | – | – | 14.3 | – | –
CCCC1(O)CN(C(=O)O[C@@H]2CCC[C@]3(C2)OOC2(O3)C3CC4CC(C3)CC2C4)C1 (stereo partly drawn) | – | 579 | – | 16.1 (≈ 6.79 µg/mL) | – | – | –
N[C@@H]1CCCN(C(=O)O[C@@H]2CCC[C@]3(C2)OOC2(O3)C3CC4CC(C3)CC2C4)C1 (stereo partly drawn) | 12 | 43.7 | Non-Toxic | 74.9 (≈ 30.4 µg/mL) | – | – | –
O=C(O[C@H]1CCC[C@@]2(C1)OOC1(O2)C2CC3CC(C2)CC1C3)N1CCNCC1 (stereo partly drawn) | – | 120 | – | 167 (≈ 65.5 µg/mL) | – | – | –
CC1(O)CN(C(=O)O[C@H]2CCC[C@@]3(C2)OOC2(O3)C3CC4CC(C3)CC2C4)C1 (stereo partly drawn) | 4 | – | Non-Toxic | 137 (≈ 53.9 µg/mL) | – | – | –
N=S(=O)(CCNC(=O)O[C@H]1CCC[C@@]2(C1)OOC1(O2)C2CC3CC(C2)CC1C3)C1CC1 (stereo partly drawn) | 6 | 450 | Non-Toxic | 234 (≈ 106 µg/mL) | – | – | –
CS(=N)(=O)C1CN(C(=O)O[C@H]2CCC[C@@]3(C2)OOC2(O3)C3CC4CC(C3)CC2C4)C1 (stereo partly drawn) | – | 431 | – | 142 (≈ 62.6 µg/mL) | – | – | –
NC1(CNC(=O)O[C@H]2CCC[C@@]3(C2)OOC2(O3)C3CC4CC(C3)CC2C4)CCCC1 (stereo partly drawn) | 14 | 25.3 | Non-Toxic | 13.4 (≈ 5.64 µg/mL) | – | – | –
O=C(O[C@@H]1CCC[C@]2(C1)OOC1(O2)C2CC3CC(C2)CC1C3)N1CC(O)(C(F)(F)F)C1 (stereo partly drawn) | 9 | 234 | Non-Toxic | 24.8 (≈ 11.1 µg/mL) | – | – | –
CCCC1(O)CN(C(=O)O[C@H]2CCC[C@@]3(C2)OOC2(O3)C3CC4CC(C3)CC2C4)C1 (stereo partly drawn) | – | 683 | – | 18.2 (≈ 7.67 µg/mL) | – | – | –
CS(=O)(=O)C1CN(C(=O)O[C@H]2CCC[C@@]3(C2)OOC2(O3)C3CC4CC(C3)CC2C4)C1 (stereo partly drawn) | – | 851 | – | 81.1 (≈ 35.8 µg/mL) | – | – | –
O=C(O[C@H]1CCC[C@@]2(C1)OOC1(O2)C2CC3CC(C2)CC1C3)N1CC(O)(C(F)(F)F)C1 (stereo partly drawn) | – | 211 | – | 10.8 (≈ 4.83 µg/mL) | – | – | –
CS(=N)(=O)CCNC(=O)O[C@@H]1CCC[C@]2(C1)OOC1(O2)C2CC3CC(C2)CC1C3 (stereo partly drawn) | – | 243 | – | 128 (≈ 54.9 µg/mL) | – | – | –
N[C@H]1CC[C@H](NC(=O)O[C@H]2CCC[C@@]3(C2)OOC2(O3)C3CC4CC(C3)CC2C4)CC1 (stereo partly drawn) | – | 28.2 | – | – | – | – | –
CC(C)C1(O)CN(C(=O)O[C@H]2CCC[C@@]3(C2)OOC2(O3)C3CC4CC(C3)CC2C4)C1 (stereo partly drawn) | – | 657 | – | 15.1 (≈ 6.37 µg/mL) | – | – | –
C[S+]([O-])C1CN(C(=O)O[C@H]2CCC[C@@]3(C2)OOC2(O3)C3CC4CC(C3)CC2C4)C1 (stereo partly drawn) | – | 750 | – | 184 (≈ 78.3 µg/mL) | – | – | –
CCC1(O)CN(C(=O)O[C@H]2CCC[C@@]3(C2)OOC2(O3)C3CC4CC(C3)CC2C4)C1 (stereo partly drawn) | – | 638 | – | 41.5 (≈ 16.9 µg/mL) | – | – | –
NC1CN(C(=O)O[C@H]2CCC[C@@]3(C2)OOC2(O3)C3CC4CC(C3)CC2C4)C1 (stereo partly drawn) | – | < 11.6 | – | 101 (≈ 38.2 µg/mL) | – | Non-Toxic | 5
